According to article PMC3357394 (Organic & biomolecular chemistry, 2011):

Legend:
[1] = molecular target: T1, recombinant CD38 (Homo sapiens, UniProt P28907); experiment: Inhibition of the NADase; format: biochemical; settings: for inhibitory activity against CD38 NADase (in words): recombinant CD38
T1 sequence (P28907 45-300): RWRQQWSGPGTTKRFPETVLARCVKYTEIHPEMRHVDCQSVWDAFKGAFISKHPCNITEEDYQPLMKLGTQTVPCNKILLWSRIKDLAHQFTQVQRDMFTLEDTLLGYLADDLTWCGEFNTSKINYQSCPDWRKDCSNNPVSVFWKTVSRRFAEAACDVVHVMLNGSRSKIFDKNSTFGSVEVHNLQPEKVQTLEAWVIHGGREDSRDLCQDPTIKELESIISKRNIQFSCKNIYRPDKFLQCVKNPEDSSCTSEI

[2] = tested on: phenylephrine-induced contraction in rat aortic ring preparations with intact endothelium; settings: Phe (1 μM)-contracted endothelium-intact rat aortic rings, 30-300 μM
Outline: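 Endothelium-intact 3 mm thoracic aortic rings from male Sprague-Dawley rats (250–300 g) were held isometrically at 15 mN in Krebs solution (37°, 95% O2-5% CO2, pH≈7.4) and checked with 0.3 μM Phe then 1 μM ACh. After 60 min equilibration, rings were precontracted with 1 μM Phe and given cumulative water-dissolved test compound (30–300 μM). pD2 came from nonlinear fits of individual curves; mean±SEM, 3–5 rats/group.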

[3] = tested on: PC12 cells; settings: cited from earlier work
[4] = molecular target: CD38; settings: inhibitors of CD38; cited from earlier work
[5] = molecular target: NAD+ glycohydrolase activity of CD38; settings: competitive inhibitor of NAD+ glycohydrolase activity of CD38; cited from earlier work

Row | Structure (SMILES) | IC50 [1] [mM] | inhibitory activity against CD38 NADase (in words) [1] | further results
1 | COc1ccc(OCCOC[n+]2cccc(C(N)=O)c2)cc1.[Cl-] [Compound 3, 1-{[2-(4-methoxy-phenoxy)ethoxy]methyl}-3-(aminocarbonyl)-pyridinium chloride] | 11.4 | weak inhibitory activities | –
2 | NC(=O)c1ccc[n+](COCCOc2ccc(Oc3ccccc3)cc2)c1.[Cl-] [Compound 4, 1-{[2-(4-phenoxy-phenoxy)ethoxy]methyl}-3-(aminocarbonyl)-pyridinium chloride] | 3.42 | weak inhibitory activities | vascular relaxing effect (in words) [2]: concentration-dependent relaxation
3 | NC(=O)c1ccc[n+](COCCOc2ccc([N+](=O)[O-])cc2)c1.[Cl-] [Compound 5, 1-{[2-(4-nitro-phenoxy)ethoxy]methyl}-3-(aminocarbonyl)-pyridinium chloride] | 5.65 | weak inhibitory activities | –
4 | NC(=O)c1ccc[n+](COCCOc2cccc(C(F)(F)F)c2)c1.[Cl-] [Compound 6, 1-{[2-(3-trifluoromethyl-phenoxy)ethoxy]methyl}-3-(aminocarbonyl)-pyridinium chloride] | – | no affinity for CD38 | –
5 | NC(=O)c1ccc[n+](COCCOc2cccc3cccnc23)c1.[Cl-] [Compound 7, 1-{[2-(8′-quinolyloxy)ethoxy]methyl}-3-(aminocarbonyl)-pyridinium chloride] | – | weak inhibitory activities | inhibition of acetylcholine (Ach)-induced Ca2+ increase (in words) [3]: significantly inhibited
6 | NC(=O)c1ccc[n+](COCCCCOC[n+]2cccc(C(N)=O)c2)c1.[Cl-].[Cl-] [Compound 9, 1,4-dimethoxy-butylene-bis-N,N′-3-(aminocarbonyl)-pyridinium dichloride] | – | – | vascular relaxing effect (in words) [2]: no such vascular relaxing effect
7 | NC(=O)c1ccc[n+](COC/C=C/COc2cccc3cccnc23)c1.[Cl-] [Compound 12, (E)-1-{[4-(8′-quinolyloxy)but-2-enyloxy]methyl}-3-(aminocarbonyl)-pyridinium chloride] | – | weak inhibitory activities | –
8 | NC(=O)c1ccc2c(ccc[n+]2COCCOc2ccc(Oc3ccccc3)cc2)c1.[Cl-] [Compound 13, 1-{[2-(4-phenoxy-phenoxy)ethoxy]methyl}-6-(aminocarbonyl)-quinolinium chloride] | 2.12 | weak inhibitory activities | –
9 | NC(=O)c1c[n+](COCCOc2ccc(Oc3ccccc3)cc2)ccc1N.[Cl-] [Compound 14, 1-{[2-(4-phenoxy-phenoxy)ethoxy]methyl}-3-(aminocarbonyl)-4-amino-pyridiniu m chloride] | 4.8 | weak inhibitory activities | –
10 | NC(=O)c1ccc[n+]([C@@H]2O[C@H](COP(=O)(O)O)C(O)C2F)c1 (stereo partly drawn) [ara-F NMN] | – | – | Ki [4]: nano-molar range
11 | NC(=O)c1ccc[n+]([C@@H]2C[C@H](COP(=O)([O-])OP(=O)(O)OC[C@H]3O[C@@H](n4cnc5c(N)ncnc54)[C@H](O)[C@@H]3O)[C@@H](O)[C@H]2O)c1 [carba-NAD^+, dinucleotide carbanicotinamide adenine dinucleotide] | – | – | IC50 [5]: ~0.1 mM
